According to ChEMBL document CHEMBL4725360, “Optimization of Acetazolamide-Based Scaffold as Potent Inhibitors of Vancomycin-Resistant Enterococcus” (J Med Chem, 2020):
Values after ≈ are worked out from the molar mass of the structure shown. Active and inactive are the calls of the source. The rule behind the calls is not given here.

Experiments:
Enterococcus faecalis [1] = experiment: Inhibition of carbonic anhydrase in Enterococcus faecalis HM-334 assessed as antibacterial activity incubated for 18 to 20 hrs in presence of 5% CO2 by CLSI protocol based broth microdilution assay; settings: time hrs 18-20
Summary of the method: (§1)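 CLSI broth microdilution: inoculum about 5 × 10⁵ CFU/mL in trypticase soy broth with serial dilutions of agents. Paired plates incubated at 37 °C for 18–20 h, one set in ambient air ("normal"), the other under 5% CO₂. MIC is the lowest concentration completely inhibiting visible growth.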

Enterococcus faecium [2] = experiment: Inhibition of carbonic anhydrase in Enterococcus faecium HM-965 assessed as antibacterial activity incubated for 18 to 20 hrs in presence of ambient air by CLSI protocol based broth microdilution assay; settings: time hrs 18-20; summary of the method: as §1
[3] = Apparent permeability across basolateral to apical side in human Caco2 cells; assay type: ADME, cell-based; settings: caco-2
Summary of the method: (§2)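 Bi-directional Caco-2 monolayer permeability, run at Eurofins: donor at pH 6.5, receiver at pH 7.4, both A→B and B→A. Papp derived from receiver concentration at the end point, incubation time, monolayer area and mid-point donor concentration. Concentrations taken as peak areas.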

Enterococcus faecium [4] = experiment: Inhibition of carbonic anhydrase in Enterococcus faecium ATCC 700221 assessed as antibacterial activity incubated for 18 to 20 hrs in presence of 5% CO2 by CLSI protocol based broth microdilution assay; settings: time hrs 18-20; summary of the method: as §1
[5] = Apparent permeability across apical to basolateral side in human Caco2 cells; assay type: ADME, cell-based; settings: caco-2; summary of the method: as §2
Enterococcus faecium [6] = experiment: Inhibition of carbonic anhydrase in Enterococcus faecium NR-31972 assessed as antibacterial activity incubated for 18 to 20 hrs in presence of ambient air by CLSI protocol based broth microdilution assay; settings: time hrs 18-20; summary of the method: as §1
Enterococcus faecalis [7] = experiment: Inhibition of carbonic anhydrase in Enterococcus faecalis HM-334 assessed as antibacterial activity incubated for 18 to 20 hrs in presence of ambient air by CLSI protocol based broth microdilution assay; settings: time hrs 18-20; summary of the method: as §1
Enterococcus faecium [8] = experiment: Inhibition of carbonic anhydrase in Enterococcus faecium HM-965 assessed as antibacterial activity incubated for 18 to 20 hrs in presence of 5% CO2 by CLSI protocol based broth microdilution assay; settings: time hrs 18-20; summary of the method: as §1
Enterococcus faecium [9] = experiment: Inhibition of carbonic anhydrase in Enterococcus faecium NR-31972 assessed as antibacterial activity incubated for 18 to 20 hrs in presence of 5% CO2 by CLSI protocol based broth microdilution assay; settings: time hrs 18-20; summary of the method: as §1
Enterococcus faecium [10] = experiment: Inhibition of carbonic anhydrase in Enterococcus faecium NR-31971 assessed as antibacterial activity incubated for 18 to 20 hrs in presence of ambient air by CLSI protocol based broth microdilution assay; settings: time hrs 18-20; summary of the method: as §1
Enterococcus faecium [11] = experiment: Inhibition of carbonic anhydrase in Enterococcus faecium ATCC 700221 assessed as antibacterial activity incubated for 18 to 20 hrs in presence of ambient air by CLSI protocol based broth microdilution assay; settings: time hrs 18-20; summary of the method: as §1
Enterococcus faecium [12] = experiment: Antibacterial activity against Enterococcus faecium ATCC 700221 by CLSI protocol based assay; assay type: functional
Summary of the method: (§3)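 Broth microdilution per CLSI. Strains grown aerobically overnight on trypticase soy agar at 37 °C. Inoculum set to 0.5 McFarland, diluted in trypticase soy broth to about 5 × 10⁵ CFU/mL. Agents serially diluted, plates incubated aerobically at 37 °C for 18–20 h. MIC is the lowest concentration with no visible growth. Compound stocks 10 mg/mL in DMSO.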

Enterococcus faecium [13] = experiment: Bacteriostatic activity against Enterococcus faecium ATCC 700221 assessed as reduction in bacterial burden at 5 times MIC preincubated for 24 hrs followed by replating on soya agar plates and measured after 16 hrs by time-kill assay; assay type: functional, organism-based
Summary of the method: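 E. faecium ATCC 700221 overnight culture diluted in trypticase soy broth to 3.5 × 10⁶ CFU/mL. […] Samples taken at 2, 4, 6, 8, 12 and 24 h, diluted in PBS and plated on trypticase soy agar. Colonies counted after 16 h at 37 °C. Detection limit 100 CFU/mL. Two-way ANOVA with Dunnett's test.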

Enterococcus faecium [14] = experiment: Inhibition of carbonic anhydrase in Enterococcus faecium NR-31971 assessed as antibacterial activity incubated for 18 to 20 hrs in presence of 5% CO2 by CLSI protocol based broth microdilution assay; settings: time hrs 18-20; summary of the method: as §1
Enterococcus faecium [15] = experiment: Antibacterial activity against Enterococcus faecium NR-31903 incubated for 18 to 20 hrs under aerobic condition by CLSI protocol based broth microdilution assay; assay type: functional; settings: time hrs 18-20; summary of the method: as §3
Enterococcus faecium [16] = experiment: Antibacterial activity against Enterococcus faecium NR-31914 incubated for 18 to 20 hrs under aerobic condition by CLSI protocol based broth microdilution assay; assay type: functional; settings: time hrs 18-20; summary of the method: as §3
Enterococcus faecium [17] = experiment: Antibacterial activity against Enterococcus faecium NR-31972 incubated for 18 to 20 hrs under aerobic condition by CLSI protocol based broth microdilution assay; assay type: functional; settings: time hrs 18-20; summary of the method: as §3
[18] = Cytotoxicity against human Caco2 cells incubated for 2 hrs by MTS assay; assay type: cell-based; settings: Caco-2 cells
Summary of the method: (§4)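 Caco-2 cells maintained in DMEM with 10% FBS, non-essential amino acids and penicillin-streptomycin at 37 °C, 5% CO₂. Compound exposure for 2 h in serum-free medium at several concentrations; DMSO-matched controls. Viability expressed relative to DMSO controls (mean ± SD), and CC₅₀ derived.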

Enterococcus faecalis [19] = experiment: Antibacterial activity against Enterococcus faecalis HM-334 incubated for 18 to 20 hrs under aerobic condition by CLSI protocol based broth microdilution assay; assay type: functional; settings: time hrs 18-20; summary of the method: as §3
[20] = Half life in human liver microsomes after 60 mins; assay type: ADME, Microsome; settings: 1 h
Enterococcus faecalis [21] = experiment: Antibacterial activity against Enterococcus faecalis HM-335 incubated for 18 to 20 hrs under aerobic condition by CLSI protocol based broth microdilution assay; assay type: functional; settings: time hrs 18-20; summary of the method: as §3
[22] = Metabolic stability in human liver microsomes assessed as compound remaining measured after 60 mins; assay type: ADME, Microsome; settings: 1 h
Summary of the method: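 Human liver microsomes at 0.1 mg/mL, 37 °C. Percent parent remaining at 60 min, mean of 2 replicates.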

Caco-2 = experiment: Cytotoxicity against human Caco2 cells at 128 ug/ml incubated for 2 hrs by MTS assay; assay type: cell-based; settings: caco-2, 2 h, dose 128 µg/ml; summary of the method: as §4
[23] = Aqueous solubility of compound in pH 7.4 PBS measured at 24 hrs by HPLC analysis; assay type: physicochemical; settings: buffer, pH 7.4, 24 h
Summary of the method: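 HPLC principal-peak area of the buffer sample compared with a 200 μM calibration standard in methanol/water 60/40.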

Enterococcus faecium [24] = experiment: Antibacterial activity against Enterococcus faecium HM968 incubated for 18 to 20 hrs under aerobic condition by CLSI protocol based broth microdilution assay; assay type: functional; settings: time hrs 18-20; summary of the method: as §3
Enterococcus faecium [25] = experiment: Antibacterial activity against Enterococcus faecium HM965 incubated for 18 to 20 hrs under aerobic condition by CLSI protocol based broth microdilution assay; assay type: functional; settings: time hrs 18-20; summary of the method: as §3
Enterococcus faecium [26] = experiment: Antibacterial activity against Enterococcus faecium NR-32052 incubated for 18 to 20 hrs under aerobic condition by CLSI protocol based broth microdilution assay; assay type: functional; settings: time hrs 18-20; summary of the method: as §3
Enterococcus faecium [27] = experiment: Antibacterial activity against Enterococcus faecium NR-31916 incubated for 18 to 20 hrs under aerobic condition by CLSI protocol based broth microdilution assay; assay type: functional; settings: time hrs 18-20; summary of the method: as §3
Enterococcus faecium [28] = experiment: Antibacterial activity against Enterococcus faecium NR-31971 incubated for 18 to 20 hrs under aerobic condition by CLSI protocol based broth microdilution assay; assay type: functional; settings: time hrs 18-20; summary of the method: as §3
Enterococcus faecium [29] = experiment: Antibacterial activity against Enterococcus faecium NR-32065 incubated for 18 to 20 hrs under aerobic condition by CLSI protocol based broth microdilution assay; assay type: functional; settings: time hrs 18-20; summary of the method: as §3
Enterococcus faecium [30] = experiment: Antibacterial activity against Enterococcus faecium NR-28978 incubated for 18 to 20 hrs under aerobic condition by CLSI protocol based broth microdilution assay; assay type: functional; settings: time hrs 18-20; summary of the method: as §3
Enterococcus faecalis [31] = experiment: Antibacterial activity against Enterococcus faecalis NR-31970 incubated for 18 to 20 hrs under aerobic condition by CLSI protocol based broth microdilution assay; assay type: functional, organism-based; settings: time hrs 18-20; summary of the method: as §3
Enterococcus faecalis [32] = experiment: Antibacterial activity against Enterococcus faecalis NR-31975 incubated for 18 to 20 hrs under aerobic condition by CLSI protocol based broth microdilution assay; assay type: functional, organism-based; settings: time hrs 18-20; summary of the method: as §3

## CC(=O)Nc1nnc(S(N)(=O)=O)s1 [ACETAZOLAMIDE]
Enterococcus faecalis [1]
  MIC: > 64 µg/mL
Enterococcus faecium [2]
  MIC: 2 µg/mL
[3]
  Papp B→A: 0.77 ×10⁻⁶ cm/s
Enterococcus faecium [4]
  MIC: > 64 µg/mL
[5]
  Papp A→B: 0.19 ×10⁻⁶ cm/s
Enterococcus faecium [6]
  MIC: 2 µg/mL
Enterococcus faecalis [7]
  MIC: 2 µg/mL
Enterococcus faecium [8]
  MIC: > 64 µg/mL
Enterococcus faecium [9]
  MIC: > 64 µg/mL
Enterococcus faecium [10]
  MIC: 2 µg/mL
Enterococcus faecium [11]
  MIC: 1 µg/mL
Enterococcus faecium [12]
  MIC: 0.5 µg/mL (≈ 2.25 µM)
Enterococcus faecium [13]
  Activity: Active
Enterococcus faecium [14]
  MIC: > 64 µg/mL

## NS(=O)(=O)c1nnc(NC(=O)CN2CCOCC2)s1
[3]
  Papp: < 0.17 10^-6 cm/s
Enterococcus faecium [15]
  MIC: 2 µg/mL (≈ 6.51 µM)
Enterococcus faecium [4]
  inhibition: inactive
Enterococcus faecium [16]
  MIC: 2 µg/mL (≈ 6.51 µM)
[5]
  Papp: < 0.17 10^-6 cm/s
Enterococcus faecium [17]
  MIC: 4 µg/mL (≈ 13 µM)
[18]
  CC50 at 2 h: > 128 µg/mL
Enterococcus faecalis [19]
  MIC: 4 µg/mL (≈ 13 µM)
[20]
  t1/2: 4.95 h
Enterococcus faecalis [21]
  MIC: 0.5 µg/mL (≈ 1.63 µM)
[22]
  Stabilty: 86%
Caco-2
  Activity: Non-Toxic
[23]
  solubility: 126.6 µM (≈ 38.9 µg/mL)
Enterococcus faecium [11]
  inhibition: Active
Enterococcus faecium [24]
  MIC: 1 µg/mL (≈ 3.25 µM)
Enterococcus faecium [25]
  MIC: 1 µg/mL (≈ 3.25 µM)
Enterococcus faecium [26]
  MIC: 1 µg/mL (≈ 3.25 µM)
Enterococcus faecium [27]
  MIC: 1 µg/mL (≈ 3.25 µM)
Enterococcus faecium [28]
  MIC: 2 µg/mL (≈ 6.51 µM)
Enterococcus faecium [13]
  Activity: Active
Enterococcus faecium [29]
  MIC: 2 µg/mL (≈ 6.51 µM)
Enterococcus faecium [30]
  MIC: 2 µg/mL (≈ 6.51 µM)

## NS(=O)(=O)c1nnc(NC(=O)CC2CCCCC2)s1
Enterococcus faecalis [1]
  MIC: > 64 µg/mL
Enterococcus faecium [2]
  MIC: 0.06 µg/mL
Enterococcus faecium [15]
  MIC: 0.125 µg/mL (≈ 0.411 µM)
Enterococcus faecium [4]
  MIC: > 64 µg/mL
[18]
  CC50 at 2 h: > 128 µg/mL
Enterococcus faecium [6]
  MIC: 0.06 µg/mL
Enterococcus faecalis [7]
  MIC: 0.03 µg/mL
Enterococcus faecium [8]
  MIC: > 64 µg/mL
Caco-2
  Activity: Non-Toxic
Enterococcus faecalis [31]
  Activity: Active
Enterococcus faecium [9]
  MIC: > 64 µg/mL
Enterococcus faecium [10]
  MIC: 0.03 µg/mL
Enterococcus faecium [11]
  MIC: 0.06 µg/mL
Enterococcus faecalis [32]
  Activity: Active
Enterococcus faecium [27]
  MIC: 0.125 µg/mL (≈ 0.411 µM)
Enterococcus faecium [14]
  MIC: > 64 µg/mL
Enterococcus faecium [30]
  MIC: 0.125 µg/mL (≈ 0.411 µM)
